Test results taken from publication PMC7141570 (Febs Letters, 2000).
Values joined by “and” are separate entries in the source; they are usually repeats but may differ in a detail not shown here. Equal values may be shown once. “Also recorded” adds a separate entry of the source.

Assays:
[1] = molecular target: T1, APN in rat brain membranes (Rattus norvegicus, UniProt P15684); experiment: Competition with [125I]RB 129 binding on rat brain membranes; settings: for inhibition of specific [125I]RB 129 binding (qualitative): rat brain membranes
T1 sequence (P15684 1-965): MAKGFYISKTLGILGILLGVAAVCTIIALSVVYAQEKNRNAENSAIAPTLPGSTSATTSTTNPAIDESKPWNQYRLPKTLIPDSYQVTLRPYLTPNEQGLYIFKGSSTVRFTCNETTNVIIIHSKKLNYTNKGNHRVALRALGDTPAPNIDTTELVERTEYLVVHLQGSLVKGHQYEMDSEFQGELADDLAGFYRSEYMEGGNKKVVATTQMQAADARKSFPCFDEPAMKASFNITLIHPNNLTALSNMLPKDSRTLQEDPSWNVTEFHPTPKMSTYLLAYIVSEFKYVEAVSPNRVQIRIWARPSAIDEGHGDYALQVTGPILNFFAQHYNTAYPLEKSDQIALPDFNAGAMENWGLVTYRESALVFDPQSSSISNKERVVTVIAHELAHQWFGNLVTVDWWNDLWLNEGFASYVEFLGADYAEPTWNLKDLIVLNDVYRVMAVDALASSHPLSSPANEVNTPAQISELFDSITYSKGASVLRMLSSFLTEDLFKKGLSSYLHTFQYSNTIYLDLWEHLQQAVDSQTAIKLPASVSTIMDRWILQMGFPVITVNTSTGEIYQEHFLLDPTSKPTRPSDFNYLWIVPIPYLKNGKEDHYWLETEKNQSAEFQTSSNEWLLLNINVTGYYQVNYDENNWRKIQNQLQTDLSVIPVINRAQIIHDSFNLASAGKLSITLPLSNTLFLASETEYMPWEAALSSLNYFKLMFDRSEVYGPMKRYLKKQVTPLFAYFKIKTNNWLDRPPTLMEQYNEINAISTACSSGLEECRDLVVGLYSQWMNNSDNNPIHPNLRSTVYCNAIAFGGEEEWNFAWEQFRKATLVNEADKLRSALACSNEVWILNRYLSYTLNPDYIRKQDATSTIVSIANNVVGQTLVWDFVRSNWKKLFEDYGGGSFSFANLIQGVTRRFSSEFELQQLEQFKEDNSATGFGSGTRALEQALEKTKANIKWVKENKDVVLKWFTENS

pure porcine APN = settings: read-out: K i in enzymatic studies; cited from earlier work
recombinant pig APN [2] = molecular target: T2, recombinant pig APN (Sus scrofa, UniProt P15145); format: binding; settings: transfected COS-7 cell membranes
T2 sequence (P15145 1-963): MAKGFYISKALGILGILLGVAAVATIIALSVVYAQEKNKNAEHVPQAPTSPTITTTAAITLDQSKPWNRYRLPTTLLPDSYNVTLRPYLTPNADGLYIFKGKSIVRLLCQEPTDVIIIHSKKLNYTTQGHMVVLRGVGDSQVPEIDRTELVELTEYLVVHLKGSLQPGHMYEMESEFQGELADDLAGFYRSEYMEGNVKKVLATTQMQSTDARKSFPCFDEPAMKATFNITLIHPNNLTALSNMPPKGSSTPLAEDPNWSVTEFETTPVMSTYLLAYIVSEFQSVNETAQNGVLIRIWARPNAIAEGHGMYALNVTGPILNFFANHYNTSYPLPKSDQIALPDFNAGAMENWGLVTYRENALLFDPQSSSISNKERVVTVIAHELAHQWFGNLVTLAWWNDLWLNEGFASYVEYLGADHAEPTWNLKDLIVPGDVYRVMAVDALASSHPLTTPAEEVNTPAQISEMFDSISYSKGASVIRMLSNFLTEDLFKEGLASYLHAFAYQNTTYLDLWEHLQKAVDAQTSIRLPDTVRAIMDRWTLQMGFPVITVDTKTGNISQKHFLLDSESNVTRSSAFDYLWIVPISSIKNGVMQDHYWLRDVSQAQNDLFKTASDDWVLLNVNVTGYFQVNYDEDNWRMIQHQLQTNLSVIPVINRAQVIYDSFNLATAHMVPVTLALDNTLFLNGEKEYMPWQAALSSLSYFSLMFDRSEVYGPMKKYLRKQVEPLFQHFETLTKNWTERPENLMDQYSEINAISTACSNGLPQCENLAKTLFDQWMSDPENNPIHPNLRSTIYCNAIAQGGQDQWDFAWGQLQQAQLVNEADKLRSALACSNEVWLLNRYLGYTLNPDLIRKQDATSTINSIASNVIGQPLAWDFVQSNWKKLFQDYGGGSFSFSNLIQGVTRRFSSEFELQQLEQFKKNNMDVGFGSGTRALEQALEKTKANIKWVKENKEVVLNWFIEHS

NEP = settings: read-out: K i for NEP; enzymatic assay; cited from earlier work
APN mutant E^350A = molecular target: T3, APN mutant E^350A (Sus scrofa, UniProt P15145, E350A); experiment: [125I]RB 129 binding to mutated APN expressed in COS-7 cells; parameters: species or system pig; settings: E^350A mutated APN in COS-7 cells
T3 sequence (P15145 2-963 E350A): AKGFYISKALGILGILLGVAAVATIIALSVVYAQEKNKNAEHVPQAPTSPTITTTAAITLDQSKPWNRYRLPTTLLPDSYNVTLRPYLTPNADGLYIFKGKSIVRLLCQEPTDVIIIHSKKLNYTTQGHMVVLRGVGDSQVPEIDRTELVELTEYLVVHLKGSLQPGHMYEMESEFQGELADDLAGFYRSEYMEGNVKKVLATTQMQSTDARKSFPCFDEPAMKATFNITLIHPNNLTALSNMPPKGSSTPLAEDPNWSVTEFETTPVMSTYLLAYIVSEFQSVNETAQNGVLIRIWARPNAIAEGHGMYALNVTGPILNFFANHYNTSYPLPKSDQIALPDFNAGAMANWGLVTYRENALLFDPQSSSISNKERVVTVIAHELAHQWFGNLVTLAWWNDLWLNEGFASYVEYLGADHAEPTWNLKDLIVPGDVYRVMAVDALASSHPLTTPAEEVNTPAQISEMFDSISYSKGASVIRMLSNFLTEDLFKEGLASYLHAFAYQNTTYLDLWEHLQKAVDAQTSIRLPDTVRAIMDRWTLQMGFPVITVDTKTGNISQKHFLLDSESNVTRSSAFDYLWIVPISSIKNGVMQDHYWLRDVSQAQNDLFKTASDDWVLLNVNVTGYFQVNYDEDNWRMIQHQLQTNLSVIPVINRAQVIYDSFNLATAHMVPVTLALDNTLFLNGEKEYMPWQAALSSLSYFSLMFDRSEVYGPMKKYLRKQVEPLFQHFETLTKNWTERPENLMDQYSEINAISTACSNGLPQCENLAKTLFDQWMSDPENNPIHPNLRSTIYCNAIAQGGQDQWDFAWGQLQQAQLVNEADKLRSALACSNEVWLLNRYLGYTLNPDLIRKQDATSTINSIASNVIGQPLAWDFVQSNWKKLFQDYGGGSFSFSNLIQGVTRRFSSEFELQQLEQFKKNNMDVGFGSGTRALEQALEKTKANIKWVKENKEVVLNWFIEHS
In short: (§1)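 Pig APN cDNA, wild-type or E350A, in pcDNA3 was electroporated (50 μg per 10×10^6 cells) into COS-7 cells grown in DMEM with 10% FCS, then kept 48 h at 37°C. Membranes (100 000×g) were resuspended in 50 mM Tris–HCl pH 7.4 with 0.02% bacitracin, 50–100 μg protein/tube. Saturation used 0.075–8 nM [125I]RB 129 for 80 min at 35°C with thiorphan, 1 μM RB 129 for nonspecific binding, GF/B filtration and Scatchard analysis.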

[3] = molecular target: T1, APN in rat brain membranes; experiment: [125I]RB 129 kinetic and saturation binding to rat brain membranes
In short: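 Rat brain minus cerebellum homogenised in 50 mM Tris–HCl pH 7.4, spun at 1000×g then 100 000×g; pellet resuspended in buffer with 0.02% bacitracin, 0.4–0.6 mg protein/ml. Incubations at 35°C with thiorphan. Kinetics used 100 pM [125I]RB 129, with dissociation started by 1 μM unlabeled RB 129 after 120 min. Saturation ran 0.075–8 nM for 80 min. Nonspecific binding defined with 1 μM RB 129; bound ligand collected on GF/B filters.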

recombinant pig APN [4] = molecular target: T2, recombinant pig APN; format: binding
In short: as §1

NC(CS)Cc1ccccc1 (stereo not shown) [Phe‐thiol]
inhibition of specific [125I]RB 129 binding (qualitative) [1]: concentration‐dependent inhibition | Ki (pure porcine APN): 0.0121 µM

O=C(CC(Cc1ccccc1)C(=O)N[C@@H](Cc1ccccc1)C(=O)O)NO (stereo partly shown) [RB 38A]
fold lower affinity in rat brain binding versus enzymatic assay ([1]; rat brain membrane K i vs enzymatic K i on porcine APN): more than 10 fold | inhibition of specific [125I]RB 129 binding (qualitative) [1]: concentration‐dependent inhibition | Ki (pure porcine APN): 0.12 µM | inhibition of specific [125I]RB 129 binding (qualitative) (recombinant pig APN [2]): concentration‐dependent inhibition

C[C@H](N)P(=O)(O)C[C@@H](Cc1ccccc1)C(=O)N[C@@H](Cc1ccc(O)c(I)c1)C(=O)O [RB 129, 2(S)‐benzyl‐3‐[hydroxy(1′(R)‐aminoethyl)phosphinyl]propanoyl‐L‐3‐iodotyrosine]
inhibition of specific [125I]RB 129 binding (qualitative) [1]: concentration‐dependent inhibition | Ki (NEP): 0.0236 µM | inhibition of specific [125I]RB 129 binding (qualitative) (recombinant pig APN [2]): concentration‐dependent inhibition

C[C@H](N)P(=O)(O)C[C@@H](Cc1ccccc1)C(=O)N[C@@H](Cc1ccc(O)c([125I])c1)C(=O)O [[^125I]RB 129, 2(S)‐benzyl‐3‐[hydroxy(1′(R)‐aminoethyl)phosphinyl]propanoyl‐L‐3‐[^125I]iodotyrosine]
specific binding on mutated APN (APN mutant E^350A): No specific binding; also recorded: non‐measurable specific binding | association rate constant, k +1 ([3]; 100 pM ligand, 35°C, rat brain membranes): 1.58e+06 M⁻¹ s⁻¹ | incubation time to reach binding equilibrium ([3]; 100 pM, 35°C): 80 min | specific binding at routine protein concentration ([3]; 0.4–0.6 mg/ml rat brain membrane protein): 80–98% | dissociation rate constant (k −1) ([3]; dissociation initiated with 1 μM unlabeled RB 129, 35°C): 0.022 min⁻¹ | specific binding at the K d value ([3]; rat brain homogenates): 95% | maximal capacity of binding sites (B max) ([3]; saturation, rat brain homogenates): 722±88 fmol/mg of protein and 722 fmol/mg of protein | specific binding at routine protein concentration (recombinant pig APN [4]; 50–100 μg/ml recombinant APN protein): 80–98% | specific binding at the K d value (recombinant pig APN [4]; recombinant APN in COS-7 cells): ~92% | maximal capacity of binding sites (B max) (recombinant pig APN [4]; recombinant APN wild-type in COS-7 cells): 650±67 fmol/mg of protein
